Measured values from ChEMBL document CHEMBL1124186, “Synthesis and evaluation of tylosin-related macrolides modified at the aldehyde function: a new series of orally effective antibiotics” (1988).
Values after ≈ are worked out from the molar mass of the structure shown.

Experiments:
[1] = tested on: Streptococcus pyogenes; assay: In vivo effective dose against experimental infections in rodent caused by Streptococcus pyogenes C203 when administered sc; type: functional
[2] = tested on: Prevotella melaninogenica; assay: In vitro antimicrobial activity against anaerobic bacteria bacteroides melaninogenicus 2736; type: functional
[3] = tested on: Streptococcus; assay: In vitro antimicrobial activity against aerobic bacteria Streptococcus D 8043; type: functional
[4] = tested on: Phocaeicola vulgatus; assay: In vitro antimicrobial activity against anaerobic bacteria bacteroides vulgatus 1211; type: functional
[5] = tested on: Staphylococcus aureus; assay: In vitro antimicrobial activity against aerobic bacteria Staphylococcus aureus V135; type: functional
[6] = tested on: Bacteroides fragilis; assay: In vitro antimicrobial activity against anaerobic bacteria bacteroides fragilis 1936B,; type: functional
[7] = tested on: Rattus norvegicus; assay: Peripheral plasma levels in rats after oral administration of 100 mg/kg dose for 0.25 hr; type: functional, organism-based; set-up: dose 100 mg/kg
Method in brief: (§1)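 Rats received 100 mg/kg orally and were sampled for peripheral plasma. Concentrations were measured by Micrococcus luteus agar-diffusion microbiological assay in Antibiotic Medium 1, with zone sizes converted using the standard curve for the appropriate compound. Each value is the average of three rats per time point.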

[8] = tested on: Mus musculus; assay: Peripheral plasma levels in mice after oral administration of 100 mg/kg dose for 2 hr; type: functional, organism-based; set-up: dose 100 mg/kg
Method in brief: (§2)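 Mice were given the compound orally and sampled for peripheral plasma at each time point. Plasma was assayed microbiologically against Micrococcus luteus seeded in Antibiotic Medium 1. Inhibition zone sizes were read, and concentrations were calculated from each compound's own standard curve. Each value is the mean of five mice per time point.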

[9] = tested on: Mus musculus; assay: Peripheral plasma levels in mice after oral administration of 50 mg/kg dose for 1 hr; type: functional, organism-based; set-up: dose 50 mg/kg; method in brief: as §2
[10] = tested on: Streptococcus; assay: In vitro antimicrobial activity against aerobic bacteria Streptococcus D 2041; type: functional
[11] = tested on: Fusobacterium; assay: In vitro antimicrobial activity against anaerobic bacteria fusobacterium symbiosum 1470; type: functional
[12] = tested on: Streptococcus pneumoniae; assay: In vitro antimicrobial activity against aerobic bacteria Streptococcus pneumoniae B1-438; type: functional, streptococcus pneum
[13] = tested on: Anaerococcus prevotii; assay: In vitro antimicrobial activity against anaerobic bacteria peptococcus prevoti 1281; type: functional
[14] = tested on: Staphylococcus epidermidis; assay: In vitro antimicrobial activity against aerobic bacteria Streptococcus epi 222; type: functional
[15] = tested on: Rattus norvegicus; assay: Peripheral plasma levels in rats after oral administration of 100 mg/kg dose for 4 hr; type: functional, organism-based; set-up: dose 100 mg/kg; method in brief: as §1
[16] = tested on: Clostridium septicum; assay: In vitro antimicrobial activity against anaerobic bacteria clostridium septicum 1128; type: functional
[17] = tested on: Staphylococcus epidermidis; assay: In vitro antimicrobial activity against aerobic bacteria Streptococcus epi 270; type: functional
[18] = tested on: Peptoniphilus asaccharolyticus; assay: In vitro antimicrobial activity against anaerobic bacteria peptococcus asaccharolyticus 1302; type: functional
[19] = tested on: Streptococcus; assay: In vitro antimicrobial activity against aerobic bacteria Streptococcus B 8; type: functional
[20] = tested on: Staphylococcus aureus; assay: In vitro antimicrobial activity against aerobic bacteria Staphylococcus aureus V140,; type: functional
[21] = tested on: Streptococcus viridans; assay: In vitro antimicrobial activity against aerobic bacteria Streptococcus viridans 9943; type: functional
[22] = tested on: Staphylococcus aureus; assay: In vitro antimicrobial activity against aerobic bacteria Staphylococcus aureus X400; type: functional
[23] = tested on: Streptococcus; assay: In vitro antimicrobial activity against aerobic bacteria Streptococcus G Kruder; type: functional; settings: Streptococcus; read-out: MIC
[24] = tested on: Mus musculus; assay: Peripheral plasma levels in mice after oral administration of 100 mg/kg dose for 1 hr; type: functional, organism-based; set-up: dose 100 mg/kg; method in brief: as §2
[25] = tested on: Bacteroides fragilis; assay: In vitro antimicrobial activity against anaerobic bacteria bacteroides fragilis 1877; type: functional
[26] = tested on: Fusobacterium necrophorum; assay: In vitro antimicrobial activity against anaerobic bacteria usobacterium necrophorum 6054A; type: functional
[27] = tested on: Eikenella corrodens; assay: In vitro antimicrobial activity against anaerobic bacteria bacteroides corrodens 1874; type: functional
[28] = tested on: Haemophilus influenzae; assay: In vitro antimicrobial activity against aerobic bacteria Haemophilus influenzae 76; type: functional
[29] = tested on: Rattus norvegicus; assay: Peripheral plasma levels in rats after oral administration of 100 mg/kg dose for 2 hr; type: functional, organism-based; set-up: dose 100 mg/kg; method in brief: as §1
[30] = tested on: Rattus norvegicus; assay: Peripheral plasma levels in rats after oral administration of 100 mg/kg dose for 1 hr; type: functional, organism-based; set-up: dose 100 mg/kg; method in brief: as §1
[31] = tested on: Rattus norvegicus; assay: Peripheral plasma levels in rats after oral administration of 100 mg/kg dose for 0.5 hr; type: functional, organism-based; set-up: dose 100 mg/kg; method in brief: as §1
[32] = tested on: Mus musculus; assay: Peripheral plasma levels in mice after oral administration of 50 mg/kg dose for 2 hr; type: functional, organism-based; set-up: dose 50 mg/kg; method in brief: as §2
[33] = tested on: Mus musculus; assay: Peripheral plasma levels in mice after oral administration of 100 mg/kg dose for 0.5 hr; type: functional, organism-based; set-up: dose 100 mg/kg; method in brief: as §2
[34] = tested on: Staphylococcus aureus; assay: In vivo effective dose against experimental infections in mice Staphylococcus aureus X1 when administered orally; type: functional; settings: po
[35] = tested on: Clostridium perfringens; assay: In vitro antimicrobial activity against anaerobic bacteria clostridium perfringens 81,; type: functional
[36] = tested on: Mus musculus; assay: Peripheral plasma levels in mice after oral administration of 100 mg/kg dose for 0.25 hr; type: functional, organism-based; set-up: dose 100 mg/kg; method in brief: as §2
[37] = tested on: Staphylococcus aureus; assay: In vitro antimicrobial activity against aerobic bacteria Staphylococcus aureus 513E; type: functional
[38] = tested on: Mus musculus; assay: Peripheral plasma levels in mice after oral administration of 50 mg/kg dose for 0.25 hr; type: functional, organism-based; set-up: dose 50 mg/kg; method in brief: as §2
[39] = tested on: Collinsella aerofaciens; assay: In vitro antimicrobial activity against anaerobic bacteria eubacterium aerofaciens 1235; type: functional
[40] = tested on: Clostridioides difficile; assay: In vitro antimicrobial activity against anaerobic bacteria Clostridium difficile 2994; type: functional
[41] = tested on: Streptococcus pneumoniae; assay: In vivo effective dose against experimental infections in mice Strep. pneumoniae park when administered sc; type: functional
[42] = tested on: Haemophilus influenzae; assay: In vitro antimicrobial activity against aerobic bacteria Haemophilus influenzae MX366,; type: functional
[43] = tested on: Streptococcus; assay: In vitro antimicrobial activity against aerobic bacteria Streptococcus D 9960; type: functional
[44] = tested on: Streptococcus pneumoniae; assay: In vitro antimicrobial activity against Streptococcus pneumoniae; type: functional
[45] = tested on: Bacteroides fragilis; assay: In vitro antimicrobial activity against anaerobic bacteria bacteroides fragilis 111; type: functional
[46] = tested on: Streptococcus; assay: In vitro antimicrobial activity against aerobic bacteria Streptococcus B 14; type: functional
[47] = tested on: Streptococcus pyogenes; assay: In vitro antimicrobial activity against Streptococcus pyogenes C203; type: functional
[48] = tested on: Enterococcus faecium; assay: In vitro antimicrobial activity against Streptococcus faecium X66; type: functional, streptococcus fae-cium
[49] = tested on: Staphylococcus aureus; assay: In vivo effective dose against experimental infections in mice Staphylococcus aureus X1 when administered sc; type: functional
[50] = tested on: Chlamydia trachomatis; assay: In vitro antimicrobial activity against chlamydia trachomatis.; type: functional
[51] = tested on: Streptococcus; assay: In vitro antimicrobial activity against aerobic bacteria Streptococcus B 5; type: functional
[52] = tested on: Peptostreptococcus anaerobius; assay: In vitro antimicrobial activity against anaerobic bacteria eubacterium peptostreptococcus anaerobius 1428,; type: functional
[53] = tested on: Mus musculus; assay: Peripheral plasma levels in mice after oral administration of 50 mg/kg dose for 0.5 hr; type: functional, organism-based; set-up: dose 50 mg/kg; method in brief: as §2
[54] = tested on: Streptococcus pneumoniae; assay: In vivo effective dose against experimental infections in mice Strep. pneumoniae park when administered orally; type: functional; settings: po
[55] = In vitro antimicrobial activity against anaerobic bacteria peptostreptococcus intermedius 1264; type: functional
[56] = tested on: Bacteroides thetaiotaomicron; assay: In vitro antimicrobial activity against anaerobic bacteria bacteroides thetaiotaomicron 1438; type: functional
[57] = tested on: Haemophilus influenzae; assay: In vitro antimicrobial activity against Haemophilus influenzae.; type: functional
[58] = tested on: Streptococcus; assay: In vitro antimicrobial activity against aerobic bacteria Streptococcus C 24; type: functional
[59] = tested on: Staphylococcus aureus; assay: In vitro antimicrobial activity against aerobic bacteria Staphylococcus aureus V41; type: functional
[60] = tested on: Cutibacterium acnes; assay: In vitro antimicrobial activity against anaerobic bacteria propionibacterium acnes 79; type: functional
[61] = tested on: Mus musculus; assay: Peripheral plasma levels in mice after oral administration of 50 mg/kg dose for 4 hr; type: functional, organism-based; set-up: dose 50 mg/kg; method in brief: as §2
[62] = tested on: Streptococcus sanguinis; assay: In vitro antimicrobial activity against aerobic bacteria Streptococcus sanguis MX132; type: functional
[63] = tested on: Mus musculus; assay: Peripheral plasma levels in mice after oral administration of 100 mg/kg dose for 4 hr; type: functional, organism-based; set-up: dose 100 mg/kg; method in brief: as §2
[64] = tested on: Staphylococcus aureus; assay: In vitro antimicrobial activity against Staphylococcus aureus X1; type: functional
[65] = tested on: Staphylococcus epidermidis; assay: In vitro antimicrobial activity against Staphylococcus epidermidis EPI1; type: functional
[66] = tested on: Streptococcus pyogenes; assay: In vivo effective dose against experimental infections in rodent caused by Streptococcus pyogenes C203 when administered orally; type: functional; settings: po
[67] = tested on: Prevotella melaninogenica; assay: In vitro antimicrobial activity against anaerobic bacteria bacteroides melaninogenicus 1856,; type: functional

Compound: CC[C@H]1C[C@@H](C)C(=O)/C=C/C(C)=C/[C@H](CO[C@@H]2O[C@H](C)[C@@H](O)[C@@H](OC)[C@H]2OC)[C@@H](CC)OC(=O)C[C@@H](O)[C@H](C)[C@H]1O[C@@H]1O[C@H](C)[C@@H](O)[C@H](N(C)C)[C@H]1O
- ED50 [1]: 4.3 mg/kg
- MIC [2]: 4 µg/mL (≈ 5.28 µM)
- MIC [3]: 8 µg/mL (≈ 10.6 µM)
- MIC [4]: 2 µg/mL (≈ 2.64 µM)
- MIC [5]: 0.25 µg/mL (≈ 0.33 µM)
- MIC [6]: 4 µg/mL (≈ 5.28 µM)
- Concentration [7]: 4.6 µg/mL
- Concentration [8]: 2.3 µg/mL
- Concentration [9]: 2 µg/mL
- MIC [10]: 8 µg/mL (≈ 10.6 µM)
- MIC [11]: 2 µg/mL (≈ 2.64 µM)
- MIC [12]: > 128 µg/mL
- MIC [13]: 2 µg/mL (≈ 2.64 µM)
- MIC [14]: 0.12 µg/mL (≈ 0.158 µM)
- Concentration [15]: 5.1 µg/mL
- MIC [16]: < 0.5 µg/mL
- MIC [17]: > 128 µg/mL
- MIC [18]: 2 µg/mL (≈ 2.64 µM)
- MIC [19]: 8 µg/mL (≈ 10.6 µM)
- MIC [20]: 0.5 µg/mL (≈ 0.66 µM)
- MIC [21]: > 128 µg/mL
- MIC [22]: 0.5 µg/mL (≈ 0.66 µM)
- MIC [23]: 64 µg/mL (≈ 84.4 µM)
- Concentration [24]: 3.4 µg/mL
- MIC [25]: 4 µg/mL (≈ 5.28 µM)
- MIC [26]: 8 µg/mL (≈ 10.6 µM)
- MIC [27]: 4 µg/mL (≈ 5.28 µM)
- MIC [28]: 16 µg/mL (≈ 21.1 µM)
- Concentration [29]: 8.7 µg/mL
- Concentration [30]: 7.2 µg/mL
- Concentration [31]: 7.4 µg/mL
- Concentration [32]: 2.2 µg/mL
- Concentration [33]: 4.5 µg/mL
- ED50 [34]: 10 mg/kg
- MIC [35]: 2 µg/mL (≈ 2.64 µM)
- Concentration [36]: 2.6 µg/mL
- MIC [37]: 0.25 µg/mL (≈ 0.33 µM)
- Concentration [38]: 0.9 µg/mL
- MIC [39]: 2 µg/mL (≈ 2.64 µM)
- MIC [40]: < 0.5 µg/mL
- ED50 [41]: > 20 mg/kg
- MIC [42]: 16 µg/mL (≈ 21.1 µM)
- MIC [43]: 16 µg/mL (≈ 21.1 µM)
- MIC [44]: 2 µg/mL (≈ 2.64 µM)
- MIC [45]: 4 µg/mL (≈ 5.28 µM)
- MIC [46]: 16 µg/mL (≈ 21.1 µM)
- MIC [47]: 0.5 µg/mL (≈ 0.66 µM)
- MIC [48]: 16 µg/mL (≈ 21.1 µM)
- ED50 [49]: 2.2 mg/kg
- MIC [50]: 0.5 µg/mL (≈ 0.66 µM)
- MIC [51]: 8 µg/mL (≈ 10.6 µM)
- MIC [52]: < 0.5 µg/mL
- Concentration [53]: 0.5 µg/mL
- ED50 [54]: > 50 mg/kg
- MIC [55]: 4 µg/mL (≈ 5.28 µM)
- MIC [56]: 4 µg/mL (≈ 5.28 µM)
- MIC [57]: 16 µg/mL (≈ 21.1 µM)
- MIC [58]: 0.5 µg/mL (≈ 0.66 µM)
- MIC [59]: 0.25 µg/mL (≈ 0.33 µM)
- MIC [60]: 8 µg/mL (≈ 10.6 µM)
- Concentration [61]: 0.9 µg/mL
- MIC [62]: 2 µg/mL (≈ 2.64 µM)
- Concentration [63]: 0.8 µg/mL
- MIC [64]: 0.25 µg/mL (≈ 0.33 µM)
- MIC [65]: 0.25 µg/mL (≈ 0.33 µM)
- ED50 [66]: 7 mg/kg
- MIC [67]: 1 µg/mL (≈ 1.32 µM)
